Published values from different studies.
Lines come from different studies, so protocols differ. pKi: −log10 of the molar value.
Target: Carbonic anhydrase 2 (CA2, Homo sapiens, UniProt P00918)
Effect on: enzyme activity
Mode: inhibitor

NS(=O)(=O)c1nnc(NC(=O)C2CC23CCCOC3)s1 (centres unmarked)  pKi (stopped-flow): 7.29
Cc1c(Cl)c(=O)oc2cc(OCCCCSC#N)ccc12  pKi (stopped-flow): < 4.00
OC1CCN(c2ccc(/C=N/NC(=S)NC3CCCCC3)cc2)CC1  pKi: 6.32
CC1(C(=O)Nc2nnc(S(N)(=O)=O)s2)CCC1  pKi (stopped-flow): 7.53
CCOCCn1c(C2CCN(CCc3ccc(C(C)(C)C(=O)O)cc3)CC2)nc2ccccc21  pKi (absorbance): 5.07
Cc1ccc(CNC(=S)N/N=C/c2ccc(N3CCC(O)CC3)cc2)cc1  pKi: 6.11
Cc1ccccc1CC(=O)Nc1nnc(S(N)(=O)=O)s1  pKi (stopped-flow): 7.59
N#CSCCCCOc1ccc2c(-c3ccccc3)cc(=O)oc2c1  pKi (stopped-flow): < 4.00
OCCOCCN1CCN(C(c2ccccc2)c2ccc(Cl)cc2)CC1 (centres unmarked)  pKi (absorbance): 4.94
OC1CCN(c2ccc(/C=N/NC(=S)Nc3ccccc3)cc2)CC1  pKi: 6.30
C[C@H]1CCC[C@H](C(=O)Nc2nnc(S(N)(=O)=O)s2)C1 (racemic)  pKi (stopped-flow): 7.83
O=C(O)COCCN1CCN(C(c2ccccc2)c2ccc(Cl)cc2)CC1 (centres unmarked)  pKi (absorbance): 5.02
OC1CCN(c2ccc(/C=N/NC(=S)NCCc3ccccc3)cc2)CC1  pKi: 6.18
NS(=O)(=O)c1nnc(NC(=O)C(F)CC2CCCCC2)s1 (centres unmarked)  pKi (stopped-flow): 8.31
C[C@H]1c2cccc(O)c2C(=O)C2=C(O)[C@]3(O)C(=O)C(C(N)=O)=C(O)[C@@H](N(C)C)[C@@H]3[C@@H](O)[C@@H]21  pKi (absorbance): 5.05
Cc1cccc(C)c1NC(=S)N/N=C/c1ccc(N2CCC(O)CC2)cc1  pKi: 6.36
Cn1cnc([N+](=O)[O-])c1Sc1ncnc2nc[nH]c12  pKi (absorbance): 4.89
NS(=O)(=O)c1cnc(NC(=O)CC2CCCCC2)s1  pKi (stopped-flow): 7.27
CN(C)CCC(c1ccccc1)c1ccccn1 (centres unmarked)  pKi (absorbance): 4.85
OC1CCN(c2ccc(/C=N/NC(=S)NCc3ccc(Cl)cc3)cc2)CC1  pKi: 6.42
